As usually defined, the pIC50 is the negative decadic logarithm of the IC50, by convention in mol/L. Broadly, the pKi is −log10 of the Ki, conventionally taken in molar units.

SMILES strings stand for the structures. pIC50, pKi: −log10 of the molar value. Read-outs that look alike come from different tables or passages of the source.

Test [1] addresses T1, NPSR (Homo sapiens, UniProt Q6W5P4).
T1 sequence (Q6W5P4 1-371): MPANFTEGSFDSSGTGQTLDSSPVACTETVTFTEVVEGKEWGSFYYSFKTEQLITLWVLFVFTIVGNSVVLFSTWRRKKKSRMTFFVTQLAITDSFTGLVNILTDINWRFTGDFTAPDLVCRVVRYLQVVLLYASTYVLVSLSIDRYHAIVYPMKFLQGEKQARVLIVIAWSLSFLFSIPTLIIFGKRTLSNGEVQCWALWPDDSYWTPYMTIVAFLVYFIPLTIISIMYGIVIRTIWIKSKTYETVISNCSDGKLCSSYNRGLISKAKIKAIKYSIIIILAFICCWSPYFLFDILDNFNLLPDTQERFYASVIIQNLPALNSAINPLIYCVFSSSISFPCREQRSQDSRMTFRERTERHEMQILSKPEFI
As to the kind of experiment: cAMP assay. The test is classed as cell-based. As to conditions: Table 5. In general terms: cAMP levels reflect the balance of adenylyl cyclase and phosphodiesterase activity.

The test system of test [2] is NPS induced hyperlocomotion. The following applies: cited from earlier work.
In test [3] the target is T1, NPSR. Nature of the test: Intracellular calcium assay. The test is classed as cell-based. (Calcium assays in cells follow changes in intracellular calcium, usually with a dye or a luminescent sensor.)
Test [4] has as its target T1, NPSR. As to the kind of experiment: Radioligand binding assay, displacement of [125I]Y10-NPS on CHO-NPSR cells. The gist of the method: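 Whole CHO-NPSR cells at about 95% confluence were washed with PBS. They were then incubated for 90 min at room temperature in DMEM with 0.1% BSA, 0.15 nM [125I]Y10-NPS and increasing concentrations of unlabeled human NPS or test compound. Nonspecific binding was taken with 1 μM NPS. Cells were washed in ice-cold PBS, lysed in 1 N NaOH and gamma-counted. Experiments were run in duplicate.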
On the technique in general: Displacement assays read how much labelled ligand stays bound in the presence of the test substance.

Consider `COc1cccc(C2c3c(ncn(-c4ccccc4C#N)c3=N)Oc3ccc4ccccc4c32)c1` (centres unmarked) [Compound 3aa, 10-(2-Cyanophenyl)-12-(3-methoxyphenyl)-12H-naphtho[1',2':5,6]pyrano[2,3-d]pyrimidin-11-imine], for which, in test [1], the “cAMP activity (in words)” value is recorded as “no cAMP activity”. Regarding `CCC(C)(CCN1CCOCC1)N(Cc1cc2ccccc2n(C)c1=O)C(=O)C1CCCCC1` (centres unmarked) [Compound 2, N-(3-methyl-1-morpholinopentan-3-yl)-N-((1-methyl-2-oxo-1,2-dihydroquinolin-3-yl)methyl)cyclohexanecarboxamide], the “effect on NPS induced hyperlocomotion” value in test [2] (initial pharmacological results) is recorded as “capacity to reduce the NPS induced hyperlocomotion”. In the case of `O=C1OC(c2ccccc2)(c2ccccc2)N2CCN(C(=O)NCc3ccc(F)cc3)CC12` (centres unmarked) [Compound 1, N-(4-fluorobenzyl)-1-oxo-3,3-diphenyltetrahydro-1H-oxazolo[3,4-a]pyrazine-7(3H)-carboxamide], the “effect on NPS induced hyperlocomotion” value in test [2] (mice) is given as “partially reduce the NPS induced hyperlocomotion”. On to `COc1ccc(C2c3c(N)nc(Cc4ccccc4)nc3Oc3ccc4ccccc4c32)cc1OC` (centres unmarked) [Compound 10a], for which, in test [3], the pIC50 is under 4.52. For `COc1ccc(C2c3c(ncn(CCN4CCOCC4)c3=N)Oc3ccc4ccccc4c32)cc1OC` (centres unmarked) [Compound 3a, 10-(2-morpholinoethyl)-12-(3,4-dimethoxyphenyl)-12H-naphtho[1',2':5,6]pyrano[2,3-d]pyrimidin-11-imine], in test [4], the pKi was 6.68.

(Values after article PMC2992437 (ACS chemical neuroscience, 2010).)
